According to ChEMBL document CHEMBL1148336, “3-Aminopyrazole inhibitors of CDK2/cyclin A as antitumor agents. 1. Lead finding” (J Med Chem, 2004):

What was measured:
[1] = target: CDC7/DBF4 (Cell division cycle 7-related protein kinase/Activator of S phase kinase) (Homo sapiens, UniProt O00311); test: Inhibition of CDC7/DBF4 kinase activity; format: protein-complex assay
Procedure, shortened: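 Recombinant CDC7/DBF4 (insect cells), 18 nM, with MCM2 substrate in 50 mM Hepes pH 7.5, 5 mM MgCl2, 1 mM DTT, 3 μM NaVO3. ATP/33P-γ-ATP at 2Km, substrate at 5Km, 1% DMSO, compound 10 to 0.0015 μM in 3-fold steps, 30–90 min at room temperature. SPA bead capture.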

[2] = target: Cyclin-dependent kinase 4/cyclin D1 (Homo sapiens, UniProt P11802)
[3] = Oral bioavailability after oral (po) administration at a dose of 10 mg/kg was measured in rats; format: ADME, organism-based; conditions: rat, in vivo, read-out: Bioavailabiility
Procedure, shortened: (§1)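 Male Sprague Dawley rats (~270), fasted overnight, received a single iv or oral dose in PEG400, 4% Tween 80/dextrose (60:40), three rats per route. Jugular/catheter blood was drawn predose and at 5, 15 and 30 min and 1, 2, 4, 6 and 24 h, and plasma was analysed by LC/MS/MS. Analysis was noncompartmental: Cmax/Tmax observed, AUC by linear trapezoidal rule, and F from dose-normalized oral/iv AUC.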

Rattus norvegicus [4] = test: In vivo area under curve was determined for the compound after i.v. administration at a dose of 5 mg/kg in rats; format: ADME, organism-based; set-up: dose 5 mg/kg, route intravenous; conditions: iv; procedure, shortened: as §1
[5] = target: Tyrosine-protein kinase ZAP-70 (Homo sapiens, UniProt P43403); test: Inhibition of Zeta-chain (TCR) associated protein kinase 70 kDa (ZAP70)
Procedure, shortened: (§2)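 Radiometric kinase assay. Enzyme (0.7–100 nM) and substrate (5Km) incubated with ATP/33P-γ-ATP (2Km) and compound serially diluted 3-fold from 10 to 0.0015 μM, 1% DMSO, 30–90 min at room temperature. Product separated by SPA, Dowex or phosphocellulose filter, then counted.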

[6] = target: Glycogen synthase kinase-3 beta (Homo sapiens, UniProt P49841); test: Inhibition of Glycogen synthase kinase-3 beta
Procedure, shortened: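 GSK-3β at 20 nM (in-house, insect cells), MBP substrate, 50 mM Hepes pH 7.5, 3 mM MgCl2, 3 mM MnCl2, 1 mM DTT, 3 μM NaVO3. ATP/33P-γ-ATP 2Km, substrate 5Km, 1% DMSO. 3-fold dilutions from 10 μM, 30–90 min at room temperature. SPA.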

[7] = Steady-state volume of distribution was evaluated for the compound after i.v. administration at a dose of 5 mg/kg was measured in rats; format: ADME, organism-based; set-up: dose 5 mg/kg, route intravenous; conditions: rat, in vivo, iv, read-out: Vss; procedure, shortened: as §1
[8] = target: 3-phosphoinositide-dependent protein kinase 1 (Homo sapiens, UniProt O15530); test: Inhibition of PDK1 kinase activity; procedure, shortened: as §2
[9] = target: Fibroblast growth factor receptor 1 (Homo sapiens, UniProt P11362); test: Inhibition of Fibroblast growth factor receptor 1
Procedure, shortened: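 Radiolabelled ATP at 2Km, substrate 5Km, 1% DMSO, compound 10 to 0.0015 μM, 30–90 min at room temperature. SPA capture.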

[10] = Ability of compound to bind to plasma protein was evaluated in HSA cells; format: ADME, cell-based; conditions: mouse, HSA cells (so in the source), read-out: PPB
Procedure, shortened: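 HPLC retention time measured on a column coupled with human serum albumin. Percent bound is assigned by comparing the retention time with those of known standards.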

Rattus norvegicus [11] = organism: Rattus norvegicus; test: Metabolic rate for compound was observed in rat hepatocytes; format: ADME, Liver, Hepatocyte
Procedure, shortened: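 Compound at 1 μM was incubated with 10^6 rat hepatocytes in 1 mL Leibovitz's medium at 37 °C with shaking. Samples were taken at 0.5–90 min and quenched in ice-cold acetonitrile. Parent was quantified by LC/MS/MS, with hepatocyte-free controls and reference clearance drugs.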

[12] = target: Serine/threonine-protein kinase Chk1 (Homo sapiens, UniProt O14757); test: Inhibition of Serine/threonine-protein kinase Chk1
Procedure, shortened: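 ATP/33P-γ-ATP 2Km, substrate 5Km, 1% DMSO, compound 10–0.0015 μM, 30–90 min at room temperature. SPA.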

[13] = target: Protein kinase C beta type (Homo sapiens, UniProt P05771); test: Inhibition of Protein kinase C beta
Procedure, shortened: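 PKCβ was commercially sourced. It was used at 0.7–100 nM enzyme with substrate at 5Km and ATP/33P-γ-ATP at 2Km, 1% DMSO, and compound in 3-fold steps from 10 to 0.0015 μM, for 30–90 min at room temperature. Phosphorylated product was separated and counted. Four-parameter logistic IC50, mean of at least two experiments.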

Chain of Tyrosine-protein kinase ZAP-70 (P43403 whole entry): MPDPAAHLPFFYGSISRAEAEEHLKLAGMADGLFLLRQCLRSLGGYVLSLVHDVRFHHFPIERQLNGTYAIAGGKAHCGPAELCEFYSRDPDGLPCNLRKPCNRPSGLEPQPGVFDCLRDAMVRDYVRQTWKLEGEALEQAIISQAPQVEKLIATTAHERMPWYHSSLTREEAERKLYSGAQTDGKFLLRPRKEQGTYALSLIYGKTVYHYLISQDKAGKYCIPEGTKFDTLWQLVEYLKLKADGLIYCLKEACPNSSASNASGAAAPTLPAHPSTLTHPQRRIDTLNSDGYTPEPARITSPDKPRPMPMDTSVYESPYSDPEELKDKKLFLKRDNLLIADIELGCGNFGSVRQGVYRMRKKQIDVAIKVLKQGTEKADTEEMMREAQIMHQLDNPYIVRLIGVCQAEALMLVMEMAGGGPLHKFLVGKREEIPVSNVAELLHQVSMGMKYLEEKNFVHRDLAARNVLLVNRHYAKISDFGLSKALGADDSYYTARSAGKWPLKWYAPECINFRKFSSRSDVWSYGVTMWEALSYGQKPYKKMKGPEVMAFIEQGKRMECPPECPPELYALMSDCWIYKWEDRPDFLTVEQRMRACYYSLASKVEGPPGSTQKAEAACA
Chain of Fibroblast growth factor receptor 1 (P11362 whole entry): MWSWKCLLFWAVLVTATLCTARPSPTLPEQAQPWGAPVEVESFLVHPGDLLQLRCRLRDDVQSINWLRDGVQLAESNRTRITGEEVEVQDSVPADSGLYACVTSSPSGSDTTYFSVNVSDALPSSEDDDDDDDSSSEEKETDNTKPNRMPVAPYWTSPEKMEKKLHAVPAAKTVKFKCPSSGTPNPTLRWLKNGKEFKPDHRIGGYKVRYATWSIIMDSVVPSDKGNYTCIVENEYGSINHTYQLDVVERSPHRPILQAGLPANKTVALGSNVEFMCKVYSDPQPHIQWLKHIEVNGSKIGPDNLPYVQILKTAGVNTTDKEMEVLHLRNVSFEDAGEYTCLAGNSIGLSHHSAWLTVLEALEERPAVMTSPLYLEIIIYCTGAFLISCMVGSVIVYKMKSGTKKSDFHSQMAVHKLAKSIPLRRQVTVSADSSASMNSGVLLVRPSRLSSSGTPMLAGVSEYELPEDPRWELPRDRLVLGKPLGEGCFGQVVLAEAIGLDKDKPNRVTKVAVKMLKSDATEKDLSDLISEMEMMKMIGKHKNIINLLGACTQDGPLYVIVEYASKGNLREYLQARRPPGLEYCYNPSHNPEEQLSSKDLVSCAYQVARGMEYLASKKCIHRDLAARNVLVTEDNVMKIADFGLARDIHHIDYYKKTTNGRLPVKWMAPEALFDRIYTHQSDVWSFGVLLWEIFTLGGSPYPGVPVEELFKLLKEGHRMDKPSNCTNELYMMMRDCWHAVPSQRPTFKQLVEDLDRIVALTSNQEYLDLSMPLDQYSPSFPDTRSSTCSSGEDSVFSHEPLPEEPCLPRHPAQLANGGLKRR
Chain of CDC7/DBF4 (Cell division cycle 7-related protein kinase/Activator of S phase kinase) (Q9UBU7 whole entry): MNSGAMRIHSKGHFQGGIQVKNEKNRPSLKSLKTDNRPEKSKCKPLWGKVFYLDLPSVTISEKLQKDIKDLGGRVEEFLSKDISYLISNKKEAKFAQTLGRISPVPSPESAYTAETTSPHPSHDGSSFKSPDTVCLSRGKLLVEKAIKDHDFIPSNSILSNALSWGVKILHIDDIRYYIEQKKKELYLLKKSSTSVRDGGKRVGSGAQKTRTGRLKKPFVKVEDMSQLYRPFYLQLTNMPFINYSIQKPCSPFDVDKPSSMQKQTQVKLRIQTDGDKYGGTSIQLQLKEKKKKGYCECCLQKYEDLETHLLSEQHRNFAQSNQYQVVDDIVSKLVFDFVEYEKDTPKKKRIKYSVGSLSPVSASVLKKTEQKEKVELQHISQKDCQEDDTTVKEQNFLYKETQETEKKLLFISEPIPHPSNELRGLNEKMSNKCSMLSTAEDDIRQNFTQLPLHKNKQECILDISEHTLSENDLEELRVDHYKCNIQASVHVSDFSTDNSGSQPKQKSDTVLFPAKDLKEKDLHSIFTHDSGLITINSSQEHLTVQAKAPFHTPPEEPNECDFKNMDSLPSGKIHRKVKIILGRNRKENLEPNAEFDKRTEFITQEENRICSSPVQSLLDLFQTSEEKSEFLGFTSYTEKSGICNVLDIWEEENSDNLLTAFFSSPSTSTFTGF
Chain of CDC7/DBF4 (Cell division cycle 7-related protein kinase/Activator of S phase kinase) (O00311 whole entry): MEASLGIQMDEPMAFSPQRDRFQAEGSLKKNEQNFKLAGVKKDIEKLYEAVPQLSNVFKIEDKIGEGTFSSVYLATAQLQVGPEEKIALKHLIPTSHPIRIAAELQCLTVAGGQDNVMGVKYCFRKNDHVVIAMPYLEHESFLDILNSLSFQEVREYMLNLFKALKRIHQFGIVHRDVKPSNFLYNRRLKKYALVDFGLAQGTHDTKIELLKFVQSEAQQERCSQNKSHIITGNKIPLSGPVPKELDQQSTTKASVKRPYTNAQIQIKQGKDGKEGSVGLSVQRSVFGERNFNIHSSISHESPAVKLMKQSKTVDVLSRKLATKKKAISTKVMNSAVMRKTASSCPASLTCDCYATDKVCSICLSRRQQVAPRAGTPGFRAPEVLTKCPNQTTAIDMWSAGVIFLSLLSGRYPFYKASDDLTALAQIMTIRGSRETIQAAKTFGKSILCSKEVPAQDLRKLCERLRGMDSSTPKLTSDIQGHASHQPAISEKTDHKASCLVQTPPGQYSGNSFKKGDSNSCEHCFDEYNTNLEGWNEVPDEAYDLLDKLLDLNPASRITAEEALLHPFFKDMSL
Chain of Glycogen synthase kinase-3 beta (P49841 whole entry): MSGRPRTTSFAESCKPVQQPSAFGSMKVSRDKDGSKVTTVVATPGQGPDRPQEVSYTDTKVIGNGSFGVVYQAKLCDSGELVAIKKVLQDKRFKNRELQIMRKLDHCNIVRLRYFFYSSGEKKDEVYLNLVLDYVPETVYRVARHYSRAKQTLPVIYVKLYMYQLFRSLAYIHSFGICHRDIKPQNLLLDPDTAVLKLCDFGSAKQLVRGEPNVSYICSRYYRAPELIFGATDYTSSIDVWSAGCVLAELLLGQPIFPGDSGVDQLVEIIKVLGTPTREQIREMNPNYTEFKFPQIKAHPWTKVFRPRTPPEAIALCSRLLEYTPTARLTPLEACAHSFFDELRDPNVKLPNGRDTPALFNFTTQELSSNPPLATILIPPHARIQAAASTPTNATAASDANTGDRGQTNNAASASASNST
Chain of 3-phosphoinositide-dependent protein kinase 1 (O15530 whole entry): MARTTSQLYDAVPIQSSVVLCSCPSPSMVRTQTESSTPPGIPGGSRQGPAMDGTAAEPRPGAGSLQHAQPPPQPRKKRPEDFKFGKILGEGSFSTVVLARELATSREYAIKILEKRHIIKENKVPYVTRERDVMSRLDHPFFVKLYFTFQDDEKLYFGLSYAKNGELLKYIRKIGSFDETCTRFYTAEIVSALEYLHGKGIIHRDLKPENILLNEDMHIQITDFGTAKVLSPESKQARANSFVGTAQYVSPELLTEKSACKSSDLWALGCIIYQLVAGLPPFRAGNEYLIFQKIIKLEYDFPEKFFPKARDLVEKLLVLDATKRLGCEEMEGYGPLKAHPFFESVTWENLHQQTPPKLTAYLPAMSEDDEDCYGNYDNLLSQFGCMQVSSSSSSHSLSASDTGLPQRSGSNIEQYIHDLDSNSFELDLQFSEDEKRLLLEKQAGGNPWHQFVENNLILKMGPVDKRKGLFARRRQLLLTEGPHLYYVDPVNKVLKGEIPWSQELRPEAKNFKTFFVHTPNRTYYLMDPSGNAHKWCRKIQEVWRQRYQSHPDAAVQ
Chain of Protein kinase C beta type (P05771 whole entry): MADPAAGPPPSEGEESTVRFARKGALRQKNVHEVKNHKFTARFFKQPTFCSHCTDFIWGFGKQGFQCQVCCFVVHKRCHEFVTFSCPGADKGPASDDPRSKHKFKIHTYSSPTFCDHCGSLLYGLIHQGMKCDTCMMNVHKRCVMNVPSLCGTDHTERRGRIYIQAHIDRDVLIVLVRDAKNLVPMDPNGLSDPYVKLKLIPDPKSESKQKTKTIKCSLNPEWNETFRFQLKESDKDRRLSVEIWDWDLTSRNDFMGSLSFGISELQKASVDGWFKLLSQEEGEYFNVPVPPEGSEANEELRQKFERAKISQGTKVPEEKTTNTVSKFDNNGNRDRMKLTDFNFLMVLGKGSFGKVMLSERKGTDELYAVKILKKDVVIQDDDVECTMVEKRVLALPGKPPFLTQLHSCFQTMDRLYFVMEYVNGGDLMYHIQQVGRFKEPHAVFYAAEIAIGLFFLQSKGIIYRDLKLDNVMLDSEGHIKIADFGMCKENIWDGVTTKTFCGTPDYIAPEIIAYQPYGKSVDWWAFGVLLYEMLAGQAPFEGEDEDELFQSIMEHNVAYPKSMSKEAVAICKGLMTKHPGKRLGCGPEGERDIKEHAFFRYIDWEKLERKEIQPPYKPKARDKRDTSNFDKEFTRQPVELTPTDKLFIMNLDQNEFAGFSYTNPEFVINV
Chain of Cyclin-dependent kinase 4/cyclin D1 (P11802 whole entry): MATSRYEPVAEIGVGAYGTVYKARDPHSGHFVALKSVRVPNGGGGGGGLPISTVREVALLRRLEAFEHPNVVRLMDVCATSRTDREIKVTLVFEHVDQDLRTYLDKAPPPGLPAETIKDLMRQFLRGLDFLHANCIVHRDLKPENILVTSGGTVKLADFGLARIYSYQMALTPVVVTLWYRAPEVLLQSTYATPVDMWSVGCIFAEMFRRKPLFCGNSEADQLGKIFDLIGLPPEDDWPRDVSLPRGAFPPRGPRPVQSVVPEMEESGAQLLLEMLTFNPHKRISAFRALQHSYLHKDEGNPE
Chain of Cyclin-dependent kinase 4/cyclin D1 (P24385 whole entry, further chain): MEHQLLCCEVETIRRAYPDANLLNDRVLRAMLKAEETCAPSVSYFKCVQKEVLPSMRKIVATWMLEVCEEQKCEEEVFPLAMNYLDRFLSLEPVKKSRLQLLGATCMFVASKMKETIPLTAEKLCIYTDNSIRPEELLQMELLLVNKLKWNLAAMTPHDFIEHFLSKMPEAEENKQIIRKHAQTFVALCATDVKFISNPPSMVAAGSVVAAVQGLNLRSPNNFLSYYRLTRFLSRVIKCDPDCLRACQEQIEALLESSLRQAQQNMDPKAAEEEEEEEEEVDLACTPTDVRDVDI

O=C(Cc1ccc2ccccc2c1)Nc1cc(C2CC2)n[nH]1
IC50 [1]: > 10 µM | IC50 [2]: > 10 µM | bioavailability [3]: 89.8% | AUC total (Rattus norvegicus [4]): 21.24 µM·h | IC50 [5]: > 10 µM | IC50 [6]: 1.91 µM | Vd [7]: 1.06 L/kg | IC50 [8]: > 10 µM | IC50 [9]: > 10 µM | fraction unbound [10]: 0.01 | Metabolic rate (Rattus norvegicus [11]): 27.8 mL/min/kg | IC50 [12]: > 10 µM | IC50 [13]: > 10 µM
